The source of these data is publication PMC7172969 (Journal of Hepatology, 2016).

Each structure is given as a SMILES string.

In assay [1] the test system is HBV replication. Put plainly: HBV replication assay in HepG2.2.15.7 cells. Type of assay: cell-based, hepatitis B virus. The settings on record: six days, ETV 1 μM, CsA and its derivatives 8 μM. The gist of the method: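 HepG2.2.15.7 cells support HBV replication but not entry. They were treated for six days with test compound (8 μM), entecavir 1 μM as positive control, or DMSO 0.16%. HBV DNA released into the culture supernatant was then quantified by real-time PCR.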

The subject of assay [2] is HBV (genotype D). Put plainly: HBV infection assay in HepG2-hNTCP-C4 cells. Type of assay: cell-based, hepatitis B virus. As to conditions: same concentration conditions (40 and 100 μM). The gist of the method:
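HepG2-hNTCP-C4 cells were inoculated with genotype D HBV from Hep38.7-Tet culture supernatant at 6000 GEq/cell in 4% PEG8000. Test compound (8 μM), preS1 peptide (100 nM) or DMSO 0.16% was present for 16 h. Cells were washed and cultured 12 more days without compound. On day 13, supernatant HBs was measured by ELISA and intracellular HBc by immunofluorescence with image quantification. MTT viability was run in parallel.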

Assay [3] has as its target T1, NTCP (Homo sapiens, UniProt Q14973).
T1 sequence (Q14973 1-349): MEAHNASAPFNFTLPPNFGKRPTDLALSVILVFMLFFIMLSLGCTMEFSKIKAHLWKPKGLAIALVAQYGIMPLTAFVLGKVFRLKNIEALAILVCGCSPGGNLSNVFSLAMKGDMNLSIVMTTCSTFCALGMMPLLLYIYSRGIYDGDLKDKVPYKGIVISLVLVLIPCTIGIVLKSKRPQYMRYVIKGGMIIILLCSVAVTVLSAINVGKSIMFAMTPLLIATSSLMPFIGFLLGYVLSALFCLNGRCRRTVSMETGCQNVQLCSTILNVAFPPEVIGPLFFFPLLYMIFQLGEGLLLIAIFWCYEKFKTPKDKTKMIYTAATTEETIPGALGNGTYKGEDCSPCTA
Put plainly: NTCP transporter assay. As to conditions: HepG2-hNTCP-C4 cells, sulfobromophthalein 40 and 100 μM. Type of assay: cell-based.

On to `C=C1[C@H](CO)[C@@H](O)C[C@@H]1n1cnc2c(=O)[nH]c(N)nc21` [entecavir], for which, in assay [1], the “HBV DNA released into the culture supernatant” value was “significantly reduced”.

With `O=C1OC(c2ccc(O)c(S(=O)(=O)O)c2)(c2ccc(O)c(S(=O)(=O)O)c2)c2c(Br)c(Br)c(Br)c(Br)c21` [sulfobromophthalein, Sulfobromophthalein], the HBV infection entry in assay [2] was “did not inhibit HBV infection”. The “bile acid uptake in sodium-containing condition” value in assay [3] was “impaired the bile acid uptake”.
